Key:
Mus musculus [1] = experiment: Maximum tolerated dose was determined for compound administered intraperitoneally in C3H/He mice; assay type: functional
Procedure, shortened: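 Female C3H/He mice, 8–12 weeks old, bearing KHT sarcoma. Given ip within 10 min, 0.5 mL/25 g (1 mL/25 g if solubility-limited). Escalating single doses to groups of 2–3 mice; MTD is the highest dose without severe or persistent clinical signs or death within 24 h.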

[2] = Half-life at pH of 5.5-6.0 at 4 degree Centigrade; conditions: pH 5.5-6.0
V79 [3] = experiment: Concentration which reduced survival to 1% following incubation 3 hours with V79 mammalian cells under hypoxic (Cnitrogen) conditions; assay type: functional, cell-based; conditions: Cricetulus griseus
Procedure, shortened: (§1)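 Chinese hamster V79-379A cells, 1.5 × 10⁶ per glass bottle, grown to confluency over 48 h. Exposed for 3 h at 37 °C to a range of agent concentrations in growth medium (pH 7.4), under aerobic or hypoxic conditions. Cells then trypsinized, diluted and plated for colony formation. The ratio is aerobic over hypoxic concentration.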

V79 [4] = experiment: Concentration which reduced survival to 1% following incubation 3 hours with V79 mammalian cells under aerobic (Cair) conditions; assay type: functional, cell-based; conditions: Cricetulus griseus; procedure, shortened: as §1
[5] = Ratio of concentration which reduced V79 cell survival to 1% under aerobic conditions to that of hypoxic conditions; assay type: functional; procedure, shortened: as §1
[6] = Half-life at pH of 5.5-6.0 at 23 degree Centigrade; assay type: ADME; conditions: pH 5.5
Procedure, shortened: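 Agent (0.2–0.5 mM) incubated in PBS, with or without NaHCO₃ (24–107 mM), pH adjusted right after preparation, at 23 °C. Aliquots taken over time and checked for loss by isocratic HPLC on a CN column, UV at 313 nm. Mobile phase was 10–25% methanol in 10 mM KH₂PO₄, pH 3.0.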

[7] = Half-life at pH of 7.0 at 4 degree Centigrade; assay type: ADME; conditions: pH 7
Procedure, shortened: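 Agent (0.2–0.5 mM) incubated in PBS at pH 7.0 and 4 °C, with pH adjusted right after the solution was made. Aliquots taken at set times were analysed by isocratic HPLC on a CN column, with UV detection at 313 nm. Mobile phase was 10–25% methanol in 10 mM KH2PO4, pH 3.0, at 2 mL min⁻¹. Half-life came from loss of parent compound.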

Mus musculus [8] = experiment: Maximum tolerated dose was determined for compound administered intraperitoneally as a suspension in arachis oil in C3H/He mice; assay type: functional

SMILES	MTD (Mus musculus [1]) [mM/kg]	Concentration (V79 [3]) [mM]	Concentration (V79 [4]) [mM]	Ratio [5]	also measured
Br.CC(C)(CBr)NCC(O)Cn1ccnc1[N+](=O)[O-] (centres undefined)	1	–	–	–	half-life [2]: < 5 min
Cl.F.O=[N+]([O-])c1nccn1CC(O)CNCCF (centres undefined)	–	2.5	35	14	–
CCNCC(O)Cn1ccnc1[N+](=O)[O-] (centres undefined)	3.9	–	–	–	–
Cl.O=[N+]([O-])c1nccn1CC(O)CNCCCl (centres undefined)	1.5	0.35	5	14.3	half-life [6]: > 300 min; half-life [7]: ~280 min
I.O=[N+]([O-])c1nccn1CC(O)CNCCI (centres undefined)	–	0.08	2.4	30	–
C[C@@H]1[C@H](C)N1CC(O)Cn1ccnc1[N+](=O)[O-] (some centres undefined)	3	–	–	–	–
CC(C)(CCl)NCC(O)Cn1ccnc1[N+](=O)[O-].Cl (centres undefined)	0.8	–	–	–	half-life [2]: 76 min
CC1(C)N(CC(O)Cn2ccnc2[N+](=O)[O-])C1(C)C (centres undefined)	–	–	–	–	MTD (Mus musculus [8]): 1.5 mM/kg
CC(C)(Cl)C(C)(C)NCC(O)Cn1ccnc1[N+](=O)[O-].Cl (centres undefined)	1.3	–	–	–	half-life [2]: < 2 min
Br.CC(C)(Br)C(C)(C)NCC(O)Cn1ccnc1[N+](=O)[O-] (centres undefined)	0.7	–	–	–	half-life [2]: < 2 min
C[C@@H](Cl)[C@@H](C)NCC(O)Cn1ccnc1[N+](=O)[O-].Cl (some centres undefined)	3	–	–	–	half-life [6]: 120 min
Br.C[C@@H](Br)[C@@H](C)NCC(O)Cn1ccnc1[N+](=O)[O-] (some centres undefined)	1	–	–	–	half-life [7]: 30 min
O=[N+]([O-])c1nccn1CC(O)CNCCO (centres undefined)	–	3.5	70	20	–
Br.O=[N+]([O-])c1nccn1CC(O)CNCCBr (centres undefined)	1	0.09	2.3	25.5	half-life [6]: 30 min
O=[N+]([O-])c1nccn1CC(O)CN1CC1 (centres undefined)	0.4	0.003	0.3	100	–

— ChEMBL document CHEMBL1124918, “Synthesis and evaluation of alpha-[[(2-haloethyl)amino]methyl]-2- nitro-1H-imidazole-1-ethanols as prodrugs of alpha-[(1-aziridinyl)methyl]-2- nitro-1H-imidazole-1-ethanol (RSU-1069) and its analogues which are radiosensitizers and bioreductively activated cytotoxins” (J Med Chem, 1990)
